*1 amine or outer side, *2 acyl side, *3 side chain or, on linkers, in order; H or OH if unused. Where a SMILES comes first, the peptide text is derived from it. [ ]: non-standard residue; d: D form. Ahppa(3S,4S) = O=C(C[C@H](O)[C@H](Cc1ccccc1)N[*:1])[*:2]; ACHPA = O=C(C[C@H](O)[C@H](CC1CCCCC1)N[*:1])[*:2]; 1Nal = N[C@@H](Cc1cccc2ccccc12)C(=O)O; Sta = CC(C)C[C@H](N)[C@@H](O)CC(=O)O; Cha = N[C@@H](CC1CCCCC1)C(=O)O; Chg = N[C@H](C(=O)O)C1CCCCC1; Tle = CC(C)(C)[C@H](N)C(=O)O
What follows are molecules tested against T1, Renin (Rattus norvegicus, UniProt P08424) (assay: Inhibitory activity against rat plasma renin in vitro.).
T1 sequence (P08424 whole entry): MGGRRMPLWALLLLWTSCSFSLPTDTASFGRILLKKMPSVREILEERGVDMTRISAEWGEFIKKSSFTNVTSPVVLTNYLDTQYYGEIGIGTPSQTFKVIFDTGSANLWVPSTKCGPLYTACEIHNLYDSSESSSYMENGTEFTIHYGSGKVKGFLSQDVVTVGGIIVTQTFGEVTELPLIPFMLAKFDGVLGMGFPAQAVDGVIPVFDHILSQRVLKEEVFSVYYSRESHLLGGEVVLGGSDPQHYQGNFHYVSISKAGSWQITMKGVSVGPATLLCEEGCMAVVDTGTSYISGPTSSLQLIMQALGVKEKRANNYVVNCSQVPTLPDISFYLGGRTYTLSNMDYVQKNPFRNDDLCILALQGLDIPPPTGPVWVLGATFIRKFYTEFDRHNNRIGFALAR
Type: cell-free
Method in brief: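 Pooled EDTA rat plasma with added PMSF 5 mM, 8-hydroxyquinoline 3 mM and extra EDTA 5 mM, at pH 7.4, mixed with serial 1:10 peptide dilutions (Tris/DMSO), split, and incubated 1 h at 37 and 0 °C.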
With `CC(=O)N[C@@H](Cc1cnc[nH]1)C(=O)N1CCC[C@H]1C(=O)N[C@@H](Cc1ccccc1)C(=O)N[C@@H](Cc1cnc[nH]1)C(=O)N[C@@H](CC(C)C)[C@@H](O)CC(=O)N[C@@H](CC(C)C)C(=O)N[C@@H](Cc1ccccc1)C(N)=O` the IC50 was 0.21 µM. Work on `CC(=O)N[C@@H](Cc1c[nH]cn1)C(=O)N1CCC[C@H]1C(=O)N[C@H](CC(C)C)C(=O)N[C@@H](Cc1c[nH]cn1)C(=O)N[C@@H](CC(C)C)[C@@H](O)CC(=O)N[C@@H](CC(C)C)C(=O)N[C@@H](Cc1ccccc1)C(N)=O` yielded an IC50 of roughly 1000 µM. With `CC(=O)N[C@@H](Cc1c[nH]cn1)C(=O)N1CCC[C@H]1C(=O)N[C@@H](Cc1ccccc1)C(=O)N[C@H](C(=O)N[C@@H](CC(C)C)[C@@H](O)CC(=O)N[C@@H](CC(C)C)C(=O)N[C@@H](Cc1ccccc1)C(N)=O)C(C)C` the IC50 was 0.03 µM. `CC(=O)N[C@@H](Cc1cnc[nH]1)C(=O)N1CCC[C@H]1C(=O)N[C@@H](Cc1ccccc1)C(=O)N[C@@H](Cc1cnc[nH]1)C(=O)N[C@@H](CC1CCCCC1)[C@@H](O)CC(=O)N[C@@H](CC(C)C)C(=O)N[C@@H](Cc1ccccc1)C(N)=O` gave an IC50 of 0.05 µM. Molecule `CC(=O)N[C@@H](Cc1cnc[nH]1)C(=O)N1CCC[C@H]1C(=O)N[C@@H](Cc1ccccc1)C(=O)N[C@@H](CC(C)C)C(=O)N[C@@H](CC(C)C)[C@@H](O)CC(=O)N[C@@H](CC(C)C)C(=O)N[C@@H](Cc1ccccc1)C(N)=O` has an IC50 of 0.31 µM. Molecule `CC(=O)N[C@@H](Cc1c[nH]cn1)C(=O)N1CCC[C@H]1C(=O)N[C@@H](Cc1ccccc1)C(=O)N[C@H](CC(C)C)C(=O)N[C@@H](CC(C)C)[C@@H](O)CC(=O)N[C@@H](CC(C)C)C(=O)N[C@@H](Cc1ccccc1)C(N)=O` has an IC50 of roughly 1000 µM. For `CC(=O)N[C@@H](Cc1cnc[nH]1)C(=O)N1CCC[C@H]1C(=O)N[C@@H](Cc1ccccc1)C(=O)N[C@H](C(=O)N[C@@H](CC1CCCCC1)[C@@H](O)CC(=O)N[C@@H](CC(C)C)C(=O)N[C@@H](Cc1ccccc1)C(N)=O)C(C)C`, the IC50 was 0.033 µM. Molecule `CC(=O)N[C@@H](Cc1c[nH]cn1)C(=O)N1CCC[C@H]1C(=O)N[C@@H](CC(C)C)C(=O)N[C@@H](Cc1c[nH]cn1)C(=O)N[C@@H](CC(C)C)[C@@H](O)CC(=O)N[C@@H](CC(C)C)C(=O)N[C@@H](Cc1ccccc1)C(N)=O` has an IC50 of 9.1 µM. `CC(=O)N[C@@H](Cc1c[nH]cn1)C(=O)N1CCC[C@@H]1C(=O)N[C@H](C)C(=O)N[C@@H](Cc1c[nH]cn1)C(=O)N[C@@H](CC(C)C)[C@@H](O)CC(=O)N[C@@H](CC(C)C)C(=O)N[C@@H](Cc1ccccc1)C(N)=O` was tested, and the IC50 was roughly 1000 µM. `CC(=O)N[C@@H](Cc1c[nH]cn1)C(=O)N1CCC[C@@H]1C(=O)N[C@@H](Cc1ccccc1)C(=O)N[C@H](C)C(=O)N[C@@H](CC(C)C)[C@@H](O)CC(=O)N[C@@H](CC(C)C)C(=O)N[C@@H](Cc1ccccc1)C(N)=O` gave an IC50 of roughly 1000 µM. `CC(=O)N[C@@H](Cc1ccccc1)C(=O)N1CCC[C@H]1C(=O)N[C@@H](Cc1ccccc1)C(=O)N[C@H](C(=O)N[C@@H](CC(C)C)[C@@H](O)CC(=O)N[C@@H](CC(C)C)C(=O)N[C@@H](Cc1ccccc1)C(N)=O)C(C)C` (Ac-FPFV[Sta]LF-NH2) was tested, and the IC50 was 0.042 µM. `CC(=O)N[C@@H](Cc1cnc[nH]1)C(=O)N1CCC[C@H]1C(=O)N[C@@H](Cc1ccccc1)C(=O)N[C@@H](Cc1cnc[nH]1)C(=O)N[C@@H](Cc1ccccc1)[C@@H](O)CC(=O)N[C@@H](CC(C)C)C(=O)N[C@@H](Cc1ccccc1)C(N)=O` (Ac-HPFH[Ahppa(3S,4S)]LF-NH2) gave an IC50 of 0.15 µM. With `CC(=O)N[C@@H](Cc1cnc[nH]1)C(=O)N1CCC[C@H]1C(=O)N[C@@H](Cc1ccccc1)C(=O)N[C@@H](Cc1cnc[nH]1)C(=O)N[C@@H](CC(C)C)[C@@H](O)CC(=O)N[C@@H](CC(C)C)C(=O)N[C@H](C(N)=O)C(C)C` (Ac-HPFH[Sta]LV-NH2) the IC50 was 0.27 µM. `CC(=O)N[C@@H](Cc1c[nH]cn1)C(=O)N1CCC[C@H]1C(=O)N[C@@H](Cc1ccccc1)C(=O)N[C@@H](Cc1c[nH]cn1)C(=O)N[C@@H](CC(C)C)[C@@H](O)CC(=O)N[C@@H](CC(C)C)C(=O)N[C@@H](CC1CCCCC1)C(N)=O` (Ac-HPFH[Sta]L[Cha]-NH2) was tested, and the IC50 was 0.16 µM. `CC(=O)N[C@@H](Cc1c[nH]cn1)C(=O)N1CCC[C@H]1C(=O)N[C@@H](Cc1ccccc1)C(=O)N[C@@H](Cc1c[nH]cn1)C(=O)N[C@@H](CC(C)C)[C@@H](O)CC(=O)N[C@H](C(=O)N[C@@H](Cc1ccccc1)C(N)=O)C(C)C` (Ac-HPFH[Sta]VF-NH2) was tested, and the IC50 was 2.8 µM. `CC(=O)N[C@@H](Cc1c[nH]cn1)C(=O)N1CCC[C@H]1C(=O)N[C@@H](Cc1ccccc1)C(=O)N[C@@H](Cc1c[nH]cn1)C(=O)N[C@@H](CC(C)C)[C@@H](O)CC(=O)N[C@@H](CC1CCCCC1)C(=O)N[C@@H](Cc1ccccc1)C(N)=O` (Ac-HPFH[Sta][Cha]F-NH2) was tested, and the IC50 was 2.7 µM. For `CC(=O)N[C@@H](Cc1cnc[nH]1)C(=O)N1CCC[C@H]1C(=O)N[C@@H](Cc1ccccc1)C(=O)N[C@@H](Cc1cnc[nH]1)C(=O)N[C@@H](CC(C)C)[C@@H](O)CC(=O)N[C@H](C(=O)N[C@@H](Cc1ccccc1)C(N)=O)C(C)(C)C` (Ac-HPFH[Sta][Tle]F-NH2), the IC50 was 1.9 µM. `CC[C@H](C)[C@H](NC(=O)[C@H](Cc1ccccc1)NC(=O)[C@@H]1CCCN1C(=O)[C@H](Cc1cnc[nH]1)NC(C)=O)C(=O)N[C@@H](Cc1ccccc1)[C@@H](O)CC(=O)N[C@@H](CC(C)C)C(=O)N[C@@H](Cc1ccccc1)C(N)=O` (Ac-HPFI[Ahppa(3S,4S)]LF-NH2) showed an IC50 of 1.27 µM. `CC(=O)N[C@@H](Cc1cnc[nH]1)C(=O)N1CCC[C@H]1C(=O)N[C@@H](Cc1ccccc1)C(=O)N[C@H](C(=O)N[C@@H](CC(C)C)[C@@H](O)CC(=O)N[C@@H](CC(C)C)C(=O)N[C@@H](Cc1ccccc1)C(N)=O)C1CCCCC1` (Ac-HPF[Chg][Sta]LF-NH2) showed an IC50 of 2.5 µM. For `CC(=O)N[C@@H](Cc1c[nH]cn1)C(=O)N1CCC[C@H]1C(=O)N[C@@H](Cc1ccccc1)C(=O)N[C@H](C(=O)N[C@@H](CC(C)C)[C@@H](O)CC(=O)N[C@@H](CC(C)C)C(=O)N[C@@H](Cc1ccccc1)C(N)=O)C(C)(C)C` (Ac-HPF[Tle][Sta]LF-NH2), the IC50 was 0.4 µM. Work on `CC(=O)N[C@@H](Cc1cnc[nH]1)C(=O)N1CCC[C@H]1C(=O)N[C@@H](Cc1c[nH]c2ccccc12)C(=O)N[C@@H](Cc1cnc[nH]1)C(=O)N[C@@H](CC(C)C)[C@@H](O)CC(=O)N[C@@H](CC(C)C)C(=O)N[C@@H](Cc1ccccc1)C(N)=O` (Ac-HPWH[Sta]LF-NH2) yielded an IC50 of 0.24 µM. With `CC(=O)N[C@@H](Cc1c[nH]cn1)C(=O)N1CCC[C@H]1C(=O)N[C@@H](Cc1cccc2ccccc12)C(=O)N[C@@H](Cc1c[nH]cn1)C(=O)N[C@@H](CC(C)C)[C@@H](O)CC(=O)N[C@@H](CC(C)C)C(=O)N[C@@H](Cc1ccccc1)C(N)=O` (Ac-HP[1Nal]H[Sta]LF-NH2) the IC50 was 0.22 µM. Molecule `CC(=O)N[C@@H](Cc1cnc[nH]1)C(=O)N1CCC[C@H]1C(=O)N[C@@H](CC1CCCCC1)C(=O)N[C@@H](Cc1cnc[nH]1)C(=O)N[C@@H](CC(C)C)[C@@H](O)CC(=O)N[C@@H](CC(C)C)C(=O)N[C@@H](Cc1ccccc1)C(N)=O` (Ac-HP[Cha]H[Sta]LF-NH2) has an IC50 of 0.65 µM. `COc1ccc(C[C@H](NC(C)=O)C(=O)N2CCC[C@H]2C(=O)N[C@@H](Cc2ccccc2)C(=O)N[C@H](C(=O)N[C@@H](CC(C)C)[C@@H](O)CC(=O)N[C@@H](CC(C)C)C(=O)N[C@@H](Cc2ccccc2)C(N)=O)C(C)C)cc1` (Ac-Y(Me)PFV[Sta]LF-NH2) was tested, and the IC50 was 0.034 µM. In the case of `CC(=O)N[C@@H](Cc1cccc2ccccc12)C(=O)N1CCC[C@H]1C(=O)N[C@@H](Cc1ccccc1)C(=O)N[C@H](C(=O)N[C@@H](CC(C)C)[C@@H](O)CC(=O)N[C@@H](CC(C)C)C(=O)N[C@@H](Cc1ccccc1)C(N)=O)C(C)C` (Ac-[1Nal]PFV[Sta]LF-NH2), the IC50 is reported as 0.05 µM. Molecule `CC(=O)N[C@H](C(=O)N1CCC[C@H]1C(=O)N[C@@H](Cc1ccccc1)C(=O)N[C@H](C(=O)N[C@@H](CC(C)C)[C@@H](O)CC(=O)N[C@@H](CC(C)C)C(=O)N[C@@H](Cc1ccccc1)C(N)=O)C(C)C)C1CCCCC1` (Ac-[Chg]PFV[Sta]LF-NH2) has an IC50 of 0.28 µM. Molecule `CC[C@H](C)[C@H](NC(=O)C[C@H](O)[C@H](CC1CCCCC1)NC(=O)[C@H](Cc1c[nH]cn1)NC(=O)[C@H](Cc1ccccc1)NC(=O)[C@@H]1CCCN1C(=O)[C@H](Cc1c[nH]cn1)NC(=O)[C@@H]1CCCN1)C(=O)N[C@@H](Cc1ccccc1)C(N)=O` (H-PHPFH[ACHPA]IF-NH2) has an IC50 of 0.065 µM. Work on `CC[C@H](C)[C@H](NC(=O)C[C@H](O)[C@H](Cc1ccccc1)NC(=O)[C@H](Cc1c[nH]cn1)NC(=O)[C@H](Cc1ccccc1)NC(=O)[C@@H]1CCCN1C(=O)[C@H](Cc1c[nH]cn1)NC(=O)[C@@H]1CCCN1)C(=O)N[C@@H](Cc1ccccc1)C(N)=O` (H-PHPFH[Ahppa(3S,4S)]IF-NH2) yielded an IC50 of 0.37 µM. In the case of `CC(C)[C@H](NC(=O)C[C@H](O)[C@H](Cc1ccccc1)NC(=O)[C@H](Cc1c[nH]cn1)NC(=O)[C@H](Cc1ccccc1)NC(=O)[C@@H]1CCCN1C(=O)[C@H](Cc1c[nH]cn1)NC(=O)[C@@H]1CCCN1)C(=O)N[C@@H](Cc1ccc(O)cc1)C(=O)N[C@@H](CCCCN)C(N)=O` (H-PHPFH[Ahppa(3S,4S)]VYK-NH2), the IC50 is reported as 1.3 µM. Work on `CC[C@H](C)[C@H](NC(=O)C[C@H](O)[C@H](CC(C)C)NC(=O)[C@H](Cc1c[nH]cn1)NC(=O)[C@H](Cc1ccccc1)NC(=O)[C@@H]1CCCN1C(=O)[C@H](Cc1c[nH]cn1)NC(=O)[C@@H]1CCCN1)C(=O)N[C@@H](Cc1ccccc1)C(N)=O` (H-PHPFH[Sta]IF-NH2) yielded an IC50 of 10 µM. Molecule `CC(C)C[C@H](NC(=O)C[C@H](O)[C@H](CC(C)C)NC(=O)[C@H](Cc1cnc[nH]1)NC(=O)[C@H](Cc1ccccc1)NC(=O)[C@@H]1CCCN1C(=O)[C@H](Cc1cnc[nH]1)NC(=O)[C@@H]1CCCN1)C(=O)N[C@@H](Cc1ccccc1)C(N)=O` (H-PHPFH[Sta]LF-NH2) has an IC50 of 0.24 µM.

From ChEMBL document CHEMBL1124191, “Design of rat renin inhibitory peptides” (J Med Chem, 1988)
